Laboratory results from publication PMC2825117 (Journal of Medicinal Chemistry, 2010).

What was measured:
JMJD2E = target: T1, JMJD2E (Homo sapiens, UniProt B2RXH2); experiment: MALDI-TOF MS based demethylation assay, JMJD2E; assay type: biochemical
T1 sequence (B2RXH2 1-337): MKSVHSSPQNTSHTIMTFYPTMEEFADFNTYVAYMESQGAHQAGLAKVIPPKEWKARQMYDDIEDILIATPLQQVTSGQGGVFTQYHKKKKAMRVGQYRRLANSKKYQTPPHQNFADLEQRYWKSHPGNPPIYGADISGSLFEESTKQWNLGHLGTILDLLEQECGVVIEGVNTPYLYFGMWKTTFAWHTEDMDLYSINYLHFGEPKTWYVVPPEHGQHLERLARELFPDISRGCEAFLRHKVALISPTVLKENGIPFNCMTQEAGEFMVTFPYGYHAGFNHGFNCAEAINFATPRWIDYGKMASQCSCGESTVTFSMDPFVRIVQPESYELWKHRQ
Summary of the method: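 Enzyme: human JMJD2E catalytic domain (residues 1-337), expressed in E. coli as N-terminal His6-tagged protein and purified by Ni-affinity chromatography. Quenched reaction mixtures are mixed with α-cyano-4-hydroxycinnamic acid matrix and analysed by MALDI-TOF MS. Percentage demethylation comes from the relative intensities of the peptide methylation states. IC50 is derived from how percentage demethylation varies across inhibitor concentrations.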

JMJD2A = target: T2, JMJD2A (Homo sapiens, UniProt O75164); experiment: MALDI-TOF MS based demethylation assay, JMJD2A; assay type: biochemical
T2 sequence (O75164 1-1064): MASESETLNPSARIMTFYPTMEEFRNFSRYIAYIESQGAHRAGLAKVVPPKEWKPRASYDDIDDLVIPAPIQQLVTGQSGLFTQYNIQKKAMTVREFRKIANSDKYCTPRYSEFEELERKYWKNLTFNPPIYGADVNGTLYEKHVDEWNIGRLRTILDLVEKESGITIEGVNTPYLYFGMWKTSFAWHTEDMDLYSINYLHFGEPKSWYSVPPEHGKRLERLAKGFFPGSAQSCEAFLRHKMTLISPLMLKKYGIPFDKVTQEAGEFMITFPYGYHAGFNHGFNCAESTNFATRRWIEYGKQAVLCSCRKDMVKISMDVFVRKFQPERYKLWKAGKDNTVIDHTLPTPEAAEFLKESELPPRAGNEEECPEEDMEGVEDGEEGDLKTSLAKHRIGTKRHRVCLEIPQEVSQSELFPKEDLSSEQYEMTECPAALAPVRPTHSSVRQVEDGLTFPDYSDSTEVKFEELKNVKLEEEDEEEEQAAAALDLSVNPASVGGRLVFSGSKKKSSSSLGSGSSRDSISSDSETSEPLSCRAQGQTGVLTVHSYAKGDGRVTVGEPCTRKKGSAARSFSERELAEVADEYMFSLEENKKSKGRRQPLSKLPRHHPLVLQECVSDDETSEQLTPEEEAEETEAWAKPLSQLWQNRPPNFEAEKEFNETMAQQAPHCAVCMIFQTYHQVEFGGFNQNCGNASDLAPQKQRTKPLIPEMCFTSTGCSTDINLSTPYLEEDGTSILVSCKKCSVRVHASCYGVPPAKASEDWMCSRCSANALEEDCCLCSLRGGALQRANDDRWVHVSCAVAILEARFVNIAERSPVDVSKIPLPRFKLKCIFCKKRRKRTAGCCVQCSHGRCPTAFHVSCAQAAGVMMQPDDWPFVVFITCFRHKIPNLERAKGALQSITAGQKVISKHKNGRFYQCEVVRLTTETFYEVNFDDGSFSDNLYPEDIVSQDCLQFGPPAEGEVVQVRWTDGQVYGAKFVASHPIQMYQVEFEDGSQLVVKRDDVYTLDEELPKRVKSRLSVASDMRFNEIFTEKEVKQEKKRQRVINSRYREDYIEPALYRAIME

FIH = FIH (Homo sapiens, UniProt Q9NWT6); experiment: FIH MALDI-TOF hydroxylation assay; assay type: biochemical
PHD2 = PHD2 (Homo sapiens, UniProt Q9GZT9); experiment: PHD2 biochemical activity assay; details: hydroxylation of CODD peptide substrate, MALDI-TOF MS
Chain of PHD2 (Q9GZT9 whole entry): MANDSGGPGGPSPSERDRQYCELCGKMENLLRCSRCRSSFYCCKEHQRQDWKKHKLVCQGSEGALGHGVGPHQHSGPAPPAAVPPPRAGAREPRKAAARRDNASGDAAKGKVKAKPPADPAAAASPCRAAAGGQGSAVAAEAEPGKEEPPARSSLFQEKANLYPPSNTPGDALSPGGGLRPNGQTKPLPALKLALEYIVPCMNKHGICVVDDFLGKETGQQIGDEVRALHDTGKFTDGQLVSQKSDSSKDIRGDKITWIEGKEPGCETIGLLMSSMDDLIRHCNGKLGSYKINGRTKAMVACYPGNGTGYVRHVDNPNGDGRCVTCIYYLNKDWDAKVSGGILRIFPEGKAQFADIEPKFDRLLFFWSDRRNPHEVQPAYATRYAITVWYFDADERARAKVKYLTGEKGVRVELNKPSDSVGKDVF

Chain of FIH (Q9NWT6 whole entry): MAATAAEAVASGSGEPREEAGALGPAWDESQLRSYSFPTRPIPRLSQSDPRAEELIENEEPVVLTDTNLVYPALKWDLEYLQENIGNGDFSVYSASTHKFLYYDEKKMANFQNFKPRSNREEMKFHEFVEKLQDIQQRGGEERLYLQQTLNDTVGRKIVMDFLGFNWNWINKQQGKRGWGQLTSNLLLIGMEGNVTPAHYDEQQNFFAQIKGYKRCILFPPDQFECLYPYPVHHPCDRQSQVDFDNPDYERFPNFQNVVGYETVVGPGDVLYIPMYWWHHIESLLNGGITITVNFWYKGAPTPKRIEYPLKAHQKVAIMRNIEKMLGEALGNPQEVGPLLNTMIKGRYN

Row | SMILES | IC50 (JMJD2E) | IC50 (FIH) | inhibitory activity toward PHD2 (in words) (PHD2) | also measured
1 | O=C(O)C(=O)N[C@H](Cc1ccc(OS(=O)(=O)c2ccccc2)cc1)C(=O)O [7d] | 43 µM |  |  | IC50 (JMJD2A): 17 µM
2 | O=C(O)CNC(=O)C(=O)O [1a, N-oxalylglycine, reference compound] |  |  | potent inhibitor of PHD2 | 
3 | CC(C)(C)c1ccc(S(=O)(=O)Oc2ccc(C[C@@H](NC(=O)C(=O)O)C(=O)O)cc2)cc1 [7c] |  | 37.2 µM | No inhibitory activity | selectivity of inhibition (JMJD2E) with regard to FIH (FIH; comparison of JMJD2E FDH IC50 and FIH MALDI-TOF IC50): relatively low

Further lines, with some results ahead:

Row | IC50 (JMJD2E) | IC50 (FIH) | inhibitory activity toward PHD2 (in words) (PHD2) | SMILES | also measured
4 |  | 60.2 µM | No inhibitory activity | O=C(O)C(=O)N[C@H](Cc1ccc(OS(=O)(=O)c2ccc(Br)cc2)cc1)C(=O)O [7f] | 
5 |  |  | No inhibitory activity | O=C(O)C(=O)N[C@H](Cc1ccc(OS(=O)(=O)c2ccc(F)cc2)cc1)C(=O)O [7e] | 
6 | 47 µM |  |  | O=C(O)C(=O)N[C@H](Cc1ccc(OCc2ccccc2[N+](=O)[O-])cc1)C(=O)O [10k] | 
